According to ChEMBL document CHEMBL5678806, “NMS-P937, an orally available, specific small-molecule polo-like kinase 1 inhibitor with antitumor activity in solid and hematologic malignancies” (Mol Cancer Ther, 2012):

What was measured:
[1] = molecular target: Serine/threonine-protein kinase ULK3 (Homo sapiens) (UniProt Q6PHR2); assay: Inhibition of N-terminal 6His-tagged recombinant human full-length ULK3 expressed in baculovirus infected Sf21 cells assessed as residual activity at 0.1 uM relative to control
[2] = molecular target: Mitogen-activated protein kinase kinase kinase 9 (Homo sapiens) (UniProt P80192); assay: Inhibition of N-terminal 6His-tagged recombinant human MLK1 (134 to 414 residues) expressed in baculovirus infected Sf21 cells assessed as residual activity at 0.1 uM relative to control
[3] = molecular target: Serine/threonine-protein kinase D1 (Homo sapiens) (UniProt Q15139); assay: Inhibition of N-terminal His6-tagged recombinant full-length human PKCmu expressed in Sf21 cells assessed as residual activity at 1 uM relative to control
[4] = molecular target: T1, Activated CDC42 kinase 1 (Homo sapiens, UniProt Q07912); assay: Inhibition of ACK1 (unknown origin) in presence of [gamma-33P]ATP
[5] = Antiproliferative activity against human M-07e cells assessed as inhibition of cell growth incubated for 72 hrs by cell-titer glo assay; type: functional, cell-based
Procedure, shortened: (§1)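 Cells seeded at 10,000–30,000/cm² (adherent) or 100,000/mL (nonadherent) in medium with 10% fetal calf serum; after 24 h, treated in duplicate with serial dilutions for 72 h. Viable cell number read by CellTiter-Glo luminescence; IC50 from sigmoidal fit; at least two independent experiments.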

[6] = molecular target: 3-phosphoinositide-dependent protein kinase 1 (Homo sapiens) (UniProt O15530); assay: Inhibition of N-terminal His6-tagged recombinant human PDK1 (52 to end residues) expressed in baculovirus infected Sf21 cells assessed as residual activity at 0.1 uM relative to control
[7] = Antiproliferative activity against human GBM-0627-GFD cells assessed as inhibition of cell growth incubated for 72 hrs by cell-titer glo assay; type: functional, cell-based
Procedure, shortened: (§2)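 Cells seeded 10,000–30,000/cm² (adherent) or 100,000/mL (suspension) in medium with 10% fetal calf serum; after 24 h treated in duplicate with serial dilutions for 72 h. Viable cells read by CellTiter-Glo luminescence; IC50 from sigmoidal fit; at least two independent experiments.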

[8] = system: A2780; assay: Antiproliferative activity against human A2780 cells assessed as inhibition of cell growth incubated for 72 hrs by cell-titer glo assay; type: functional, cell-based; settings: A2780, 72 h; procedure, shortened: as §2
[9] = Antiproliferative activity against human adriamycin-resistant RPMI-8226-ADR cells assessed as inhibition of cell growth incubated for 72 hrs by cell-titer glo assay; type: functional, cell-based
[10] = molecular target: Fibroblast growth factor receptor 1 (Homo sapiens, UniProt P11362); assay: Inhibition of FGFR1 (unknown origin) in presence of [gamma-33P]ATP
[11] = molecular target: Insulin-like growth factor 1 receptor (Homo sapiens) (UniProt P08069); assay: Inhibition of N-terminal 6His-tagged recombinant human IGF-1R (959 to end residues) expressed in baculovirus infected Sf21 cells assessed as residual activity at 1 uM relative to control
[12] = molecular target: Non-receptor tyrosine-protein kinase TYK2 (Homo sapiens, UniProt P29597); assay: Inhibition of TYK2 (unknown origin) in presence of [gamma-33P]ATP
[13] = system: BT-20; assay: Antiproliferative activity against human BT-20 cells assessed as inhibition of cell growth incubated for 72 hrs by cell-titer glo assay; type: functional, cell-based; settings: BT-20, 72 h; procedure, shortened: as §2
[14] = Cmax in male cynomolgus monkey at 5 mg/kg, po by LC-MS analysis; type: ADME, organism-based, Macaca fascicularis; settings: in vivo
[15] = system: A549; assay: Antiproliferative activity against human A549 cells assessed as inhibition of cell growth incubated for 72 hrs by cell-titer glo assay; type: functional, cell-based; settings: A549, 72 h; procedure, shortened: as §2
[16] = molecular target: G protein-coupled receptor kinase 6 (Homo sapiens) (UniProt P43250); assay: Inhibition of N-terminal 6His-tagged recombinant full-length human GRK6 expressed in baculovirus infected Sf21 cells assessed as residual activity at 1 uM relative to control
[17] = molecular target: Maternal embryonic leucine zipper kinase (Homo sapiens) (UniProt Q14680); assay: Inhibition of MELK (unknown origin) at 10 micromol/L in presence of [gamma-33P]ATP relative to control; settings: dose 10.0 µmol/L
[18] = molecular target: Homeodomain-interacting protein kinase 2 (Homo sapiens) (UniProt Q9H2X6); assay: Inhibition of N-terminal His6-tagged recombinant human HIPK2 (165 to 564 residues) expressed in baculovirus infected Sf21 cells assessed as residual activity at 0.1 uM relative to control
[19] = molecular target: Serine/threonine-protein kinase tousled-like 2 (Homo sapiens, UniProt Q86UE8); assay: Inhibition of TLK2 (unknown origin) in presence of [gamma-33P]ATP
[20] = system: HCC1806; assay: Antiproliferative activity against human HCC1806 cells assessed as inhibition of cell growth incubated for 72 hrs by cell-titer glo assay; type: functional, cell-based; settings: HCC1806, 72 h; procedure, shortened: as §1
[21] = Half-life in Sprague-Dawley rat at 10 mg/kg, po by LC-MS analysis; type: ADME, organism-based; settings: in vivo
[22] = system: HT-29; assay: Antiproliferative activity against human HT-29 cells assessed as inhibition of cell growth incubated for 72 hrs by cell-titer glo assay; type: functional, cell-based; settings: HT-29, 72 h; procedure, shortened: as §1
[23] = molecular target: Serine/threonine-protein kinase 26 (Homo sapiens, UniProt Q9P289); assay: Inhibition of MST4 (unknown origin) in presence of [gamma-33P]ATP
[24] = system: SU-DHL-6; assay: Antiproliferative activity against human SU-DHL-6 cells assessed as inhibition of cell growth incubated for 72 hrs by cell-titer glo assay; type: functional, cell-based; settings: SU-DHL-6, 72 h
[25] = molecular target: Serine/threonine-protein kinase SIK1 (Homo sapiens) (UniProt P57059); assay: Inhibition of N-terminal 6His-tagged recombinant human SIK (1 to 281 residues) expressed in baculovirus infected Sf21 cells assessed as residual activity at 1 uM relative to control
[26] = system: HeLa; assay: Antiproliferative activity against human HeLa cells assessed as inhibition of cell growth incubated for 72 hrs by cell-titer glo assay; type: functional, cell-based; procedure, shortened: as §1
[27] = molecular target: T1, Activated CDC42 kinase 1; assay: Inhibition of N-terminal GST-tagged recombinant human ACK1 (1 to 389 residues) expressed in baculovirus infected Sf21 cells assessed as residual activity at 1 uM relative to control
[28] = system: CAKI-2; assay: Antiproliferative activity against human CAKI-2 cells assessed as inhibition of cell growth incubated for 72 hrs by cell-titer glo assay; type: functional, cell-based; settings: CAKI-2, 72 h; procedure, shortened: as §2
[29] = molecular target: Casein kinase 2 (Homo sapiens, UniProt P67870+P68400+P19784+Q8NEV1); assay: Inhibition of CK2 (unknown origin) in presence of [gamma-33P]ATP; type: protein assay
[30] = molecular target: Insulin receptor (Homo sapiens, UniProt P06213); assay: Inhibition of IR (unknown origin) in presence of [gamma-33P]ATP
[31] = molecular target: cAMP-dependent protein kinase catalytic subunit PRKX (Homo sapiens) (UniProt P51817); assay: Inhibition of N-terminal 6His-tagged recombinant full-length human PrKX expressed in baculovirus infected Sf21 cells assessed as residual activity at 1 uM relative to control
[32] = molecular target: Tyrosine-protein kinase Lyn (Mus musculus) (UniProt P25911); assay: Inhibition of N-terminal his6-tagged recombinant full-length mouse Lyn expressed in baculovirus infected Sf21 cells assessed as residual activity at 1 uM relative to control
Tyrosine-protein kinase Lyn (Mus musculus), sequence (P25911 whole entry): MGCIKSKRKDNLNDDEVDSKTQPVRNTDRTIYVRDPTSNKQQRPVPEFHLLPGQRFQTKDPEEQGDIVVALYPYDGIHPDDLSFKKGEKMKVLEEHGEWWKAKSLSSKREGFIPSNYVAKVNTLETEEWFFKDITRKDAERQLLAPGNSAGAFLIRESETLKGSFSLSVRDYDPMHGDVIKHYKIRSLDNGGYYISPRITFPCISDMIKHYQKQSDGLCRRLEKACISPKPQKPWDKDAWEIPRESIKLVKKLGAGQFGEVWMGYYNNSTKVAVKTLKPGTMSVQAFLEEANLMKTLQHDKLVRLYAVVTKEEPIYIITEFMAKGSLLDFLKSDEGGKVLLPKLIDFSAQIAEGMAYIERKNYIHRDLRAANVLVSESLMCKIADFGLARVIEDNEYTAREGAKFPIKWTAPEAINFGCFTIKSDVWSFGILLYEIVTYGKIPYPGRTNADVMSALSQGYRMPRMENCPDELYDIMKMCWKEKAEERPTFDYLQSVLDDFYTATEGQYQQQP

Fibroblast growth factor receptor 1, sequence (P11362 whole entry): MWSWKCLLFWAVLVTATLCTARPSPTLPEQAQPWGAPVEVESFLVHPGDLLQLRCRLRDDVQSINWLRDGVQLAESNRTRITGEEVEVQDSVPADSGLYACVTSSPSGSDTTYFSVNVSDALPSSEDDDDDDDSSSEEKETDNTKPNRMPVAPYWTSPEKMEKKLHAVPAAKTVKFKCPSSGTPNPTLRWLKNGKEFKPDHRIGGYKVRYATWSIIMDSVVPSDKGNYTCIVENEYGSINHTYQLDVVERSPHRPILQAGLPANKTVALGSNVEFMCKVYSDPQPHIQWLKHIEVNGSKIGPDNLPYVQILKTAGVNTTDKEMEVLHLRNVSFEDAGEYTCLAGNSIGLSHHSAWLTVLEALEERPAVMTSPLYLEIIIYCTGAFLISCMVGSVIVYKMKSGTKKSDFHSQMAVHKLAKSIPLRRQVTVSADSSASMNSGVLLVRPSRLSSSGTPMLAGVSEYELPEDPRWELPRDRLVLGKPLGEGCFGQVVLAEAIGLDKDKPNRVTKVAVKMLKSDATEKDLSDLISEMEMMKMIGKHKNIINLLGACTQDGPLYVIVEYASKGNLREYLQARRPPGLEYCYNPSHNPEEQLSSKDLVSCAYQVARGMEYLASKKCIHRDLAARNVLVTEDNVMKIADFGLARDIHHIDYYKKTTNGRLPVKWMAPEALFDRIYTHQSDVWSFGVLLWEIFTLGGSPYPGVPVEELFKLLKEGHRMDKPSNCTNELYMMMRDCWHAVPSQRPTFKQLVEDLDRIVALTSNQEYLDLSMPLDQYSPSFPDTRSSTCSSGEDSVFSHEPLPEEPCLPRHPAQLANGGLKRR
cAMP-dependent protein kinase catalytic subunit PRKX (Homo sapiens), sequence (P51817 whole entry): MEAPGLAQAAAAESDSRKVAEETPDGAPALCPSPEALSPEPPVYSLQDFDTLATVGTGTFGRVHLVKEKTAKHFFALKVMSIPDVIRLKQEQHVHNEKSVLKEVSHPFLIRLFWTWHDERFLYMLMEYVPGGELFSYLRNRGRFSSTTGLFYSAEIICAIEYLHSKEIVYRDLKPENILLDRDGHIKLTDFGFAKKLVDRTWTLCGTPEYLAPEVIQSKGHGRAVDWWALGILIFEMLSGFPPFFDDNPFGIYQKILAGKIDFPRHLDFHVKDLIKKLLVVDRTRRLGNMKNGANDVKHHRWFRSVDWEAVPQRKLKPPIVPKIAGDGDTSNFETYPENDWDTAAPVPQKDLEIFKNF
Serine/threonine-protein kinase tousled-like 2, sequence (Q86UE8 whole entry): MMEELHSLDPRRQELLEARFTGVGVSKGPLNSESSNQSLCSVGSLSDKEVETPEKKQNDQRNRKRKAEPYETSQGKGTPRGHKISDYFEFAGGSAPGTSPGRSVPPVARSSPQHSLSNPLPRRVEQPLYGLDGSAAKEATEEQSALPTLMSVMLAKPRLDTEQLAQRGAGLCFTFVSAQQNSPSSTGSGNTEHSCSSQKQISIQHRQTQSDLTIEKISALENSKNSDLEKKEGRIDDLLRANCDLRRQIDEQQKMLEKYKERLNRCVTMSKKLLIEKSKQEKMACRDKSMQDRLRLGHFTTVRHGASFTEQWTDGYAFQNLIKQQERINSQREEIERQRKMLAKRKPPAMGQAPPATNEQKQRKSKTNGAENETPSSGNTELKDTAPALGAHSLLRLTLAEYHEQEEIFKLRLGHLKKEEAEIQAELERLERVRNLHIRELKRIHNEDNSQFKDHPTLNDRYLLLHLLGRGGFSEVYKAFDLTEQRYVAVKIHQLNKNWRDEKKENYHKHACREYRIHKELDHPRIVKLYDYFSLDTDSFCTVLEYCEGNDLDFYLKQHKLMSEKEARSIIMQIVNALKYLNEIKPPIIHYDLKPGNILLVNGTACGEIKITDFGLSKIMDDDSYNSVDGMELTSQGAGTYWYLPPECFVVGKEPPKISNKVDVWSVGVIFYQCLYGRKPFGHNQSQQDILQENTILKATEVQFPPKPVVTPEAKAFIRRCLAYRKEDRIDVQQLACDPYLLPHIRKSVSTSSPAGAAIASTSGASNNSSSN
Insulin receptor, sequence (P06213 28-758 limits assumed): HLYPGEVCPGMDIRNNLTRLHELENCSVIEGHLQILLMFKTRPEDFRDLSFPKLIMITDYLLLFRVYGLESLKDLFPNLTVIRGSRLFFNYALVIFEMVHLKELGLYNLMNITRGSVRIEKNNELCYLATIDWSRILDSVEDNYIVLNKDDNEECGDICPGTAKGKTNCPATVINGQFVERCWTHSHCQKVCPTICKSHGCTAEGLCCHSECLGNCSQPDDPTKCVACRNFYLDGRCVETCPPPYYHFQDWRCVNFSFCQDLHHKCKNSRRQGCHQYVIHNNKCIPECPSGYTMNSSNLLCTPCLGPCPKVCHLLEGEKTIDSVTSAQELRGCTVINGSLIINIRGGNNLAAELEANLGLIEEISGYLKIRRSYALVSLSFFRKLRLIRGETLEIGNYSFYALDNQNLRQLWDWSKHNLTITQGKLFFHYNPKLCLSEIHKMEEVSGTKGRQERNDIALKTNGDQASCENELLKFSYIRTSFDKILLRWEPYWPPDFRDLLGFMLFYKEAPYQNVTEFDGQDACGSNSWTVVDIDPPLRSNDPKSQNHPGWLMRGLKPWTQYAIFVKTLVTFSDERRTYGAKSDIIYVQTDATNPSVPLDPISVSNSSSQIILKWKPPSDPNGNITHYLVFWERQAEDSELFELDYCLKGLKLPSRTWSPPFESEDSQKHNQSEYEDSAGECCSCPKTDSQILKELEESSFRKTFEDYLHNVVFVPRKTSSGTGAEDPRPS
Insulin receptor, sequence (P06213 763-1382 limits assumed): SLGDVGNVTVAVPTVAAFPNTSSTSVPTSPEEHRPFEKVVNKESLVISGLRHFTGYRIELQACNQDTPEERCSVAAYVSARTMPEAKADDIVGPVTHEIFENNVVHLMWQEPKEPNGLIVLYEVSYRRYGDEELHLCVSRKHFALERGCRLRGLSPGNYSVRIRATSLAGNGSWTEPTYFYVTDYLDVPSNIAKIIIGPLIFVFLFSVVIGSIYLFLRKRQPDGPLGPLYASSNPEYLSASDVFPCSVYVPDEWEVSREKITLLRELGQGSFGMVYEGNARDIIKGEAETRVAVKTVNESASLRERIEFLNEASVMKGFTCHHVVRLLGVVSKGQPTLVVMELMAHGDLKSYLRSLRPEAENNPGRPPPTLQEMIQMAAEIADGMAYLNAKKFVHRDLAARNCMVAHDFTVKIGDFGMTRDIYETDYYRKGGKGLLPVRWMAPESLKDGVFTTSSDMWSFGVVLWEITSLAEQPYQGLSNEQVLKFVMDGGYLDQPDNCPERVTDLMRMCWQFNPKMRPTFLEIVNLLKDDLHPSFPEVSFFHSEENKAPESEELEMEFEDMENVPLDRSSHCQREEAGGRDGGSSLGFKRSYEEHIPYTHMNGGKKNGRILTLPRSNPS
Serine/threonine-protein kinase SIK1 (Homo sapiens), sequence (P57059 whole entry, the tested form may be a part): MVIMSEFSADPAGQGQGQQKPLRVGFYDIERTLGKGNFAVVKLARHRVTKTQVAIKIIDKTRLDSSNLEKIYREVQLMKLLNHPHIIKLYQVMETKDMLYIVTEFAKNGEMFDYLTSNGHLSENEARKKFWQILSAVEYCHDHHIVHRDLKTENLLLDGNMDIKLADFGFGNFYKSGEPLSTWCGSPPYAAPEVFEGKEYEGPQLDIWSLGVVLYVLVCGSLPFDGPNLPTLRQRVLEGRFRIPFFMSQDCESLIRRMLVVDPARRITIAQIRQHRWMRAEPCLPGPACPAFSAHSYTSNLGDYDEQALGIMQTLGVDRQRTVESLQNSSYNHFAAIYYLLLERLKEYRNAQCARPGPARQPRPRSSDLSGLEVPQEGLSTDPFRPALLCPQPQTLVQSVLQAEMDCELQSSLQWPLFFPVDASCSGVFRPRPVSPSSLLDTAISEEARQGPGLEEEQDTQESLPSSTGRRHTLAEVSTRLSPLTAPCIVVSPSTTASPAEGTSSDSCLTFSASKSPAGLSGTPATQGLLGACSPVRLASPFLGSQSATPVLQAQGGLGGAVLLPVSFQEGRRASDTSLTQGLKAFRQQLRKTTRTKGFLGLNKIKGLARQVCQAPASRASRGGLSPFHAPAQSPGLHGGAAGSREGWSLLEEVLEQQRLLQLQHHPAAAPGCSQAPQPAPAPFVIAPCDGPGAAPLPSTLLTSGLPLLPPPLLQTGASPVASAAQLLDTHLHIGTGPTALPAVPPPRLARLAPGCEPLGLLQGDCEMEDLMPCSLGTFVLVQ
Serine/threonine-protein kinase 26, sequence (Q9P289 whole entry): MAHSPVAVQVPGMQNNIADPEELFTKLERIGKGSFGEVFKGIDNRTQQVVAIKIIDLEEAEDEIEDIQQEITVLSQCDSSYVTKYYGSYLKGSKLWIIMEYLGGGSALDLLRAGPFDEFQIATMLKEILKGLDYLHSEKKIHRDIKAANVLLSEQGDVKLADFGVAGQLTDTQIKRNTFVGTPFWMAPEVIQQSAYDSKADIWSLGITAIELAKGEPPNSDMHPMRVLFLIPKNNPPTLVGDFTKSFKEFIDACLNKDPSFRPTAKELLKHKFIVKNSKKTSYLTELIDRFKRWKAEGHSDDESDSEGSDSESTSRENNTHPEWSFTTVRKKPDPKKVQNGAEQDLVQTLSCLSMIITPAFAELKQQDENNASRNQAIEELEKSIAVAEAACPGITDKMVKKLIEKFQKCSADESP

## CN1CCN(c2ccc(OC(F)(F)F)c(Nc3ncc4c(n3)-c3c(c(C(N)=O)nn3CCO)CC4)c2)CC1 [ONVANSERTIB]
[1]
  Activity: 139%
[2]
  Activity: 93%
[3]
  Activity: 85%
[4]
  IC50: > 10 µM
[5]
  IC50: 66 nM
[6]
  Activity: 142%
[7]
  IC50: 56 nM
[8]
  IC50: 40 nM
[9]
  IC50: 1310 nM
[10]
  IC50: > 10 µM
[11]
  Activity: 114%
[12]
  IC50: > 10 µM
[13]
  IC50: 93 nM
[14]
  Cmax: 1900 nM
[15]
  IC50: 175 nM
[16]
  Activity: 93%
[17]
  inhibition: 95.5%
[18]
  Activity: 118%
[19]
  IC50: > 10 µM
[20]
  IC50: 18 nM
[21]
  half-life: 186 min
[22]
  IC50: 39 nM
[23]
  IC50: > 10 µM
[24]
  IC50: 50 nM
[25]
  Activity: 93%
[26]
  IC50: 60 nM
[27]
  Activity: 89%
[28]
  IC50: 83 nM
[29]
  IC50: 0.826 µmol/L
[30]
  IC50: > 10 µM
[31]
  Activity: 69%
[32]
  Activity: 129%
